Assay outcomes: PubChem BioAssay, Sanford-Burnham Center for Chemical Genomics
MT1-MMP act inh = blocks activation of human MT1-MMP; GFP/RFP ratio change, % at 20 µM; P50281; 360,000 tested, 0.061% active; HT1080 RFP-PRO-GFP cells, GFP/RFP ratio fluorescence, overnight; percent of plate control window, DMSO zero;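 active = GFP/RFP ratio change of at least 30% with cell ATP level not reduced by more than half and red fluorescence within 50% of control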
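Read-out: GFP/RFP fluorescence ratio; Test system: RFP-PRO-GFP reporter HT1080 cells; Compound dosing: single-point 20 µM compound, 1% DMSO; Times: overnight compound exposure at 37 °C.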
PABP polyA inh = blocks human PABP binding to poly(A) RNA. P11940. fluorescence polarization. calls only at 35 µM. 290,000 tested, 1% active;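 note: calls also rest on retests at 20 µM and on dose response follow-up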
Target sequence (P11940 whole entry, looked up): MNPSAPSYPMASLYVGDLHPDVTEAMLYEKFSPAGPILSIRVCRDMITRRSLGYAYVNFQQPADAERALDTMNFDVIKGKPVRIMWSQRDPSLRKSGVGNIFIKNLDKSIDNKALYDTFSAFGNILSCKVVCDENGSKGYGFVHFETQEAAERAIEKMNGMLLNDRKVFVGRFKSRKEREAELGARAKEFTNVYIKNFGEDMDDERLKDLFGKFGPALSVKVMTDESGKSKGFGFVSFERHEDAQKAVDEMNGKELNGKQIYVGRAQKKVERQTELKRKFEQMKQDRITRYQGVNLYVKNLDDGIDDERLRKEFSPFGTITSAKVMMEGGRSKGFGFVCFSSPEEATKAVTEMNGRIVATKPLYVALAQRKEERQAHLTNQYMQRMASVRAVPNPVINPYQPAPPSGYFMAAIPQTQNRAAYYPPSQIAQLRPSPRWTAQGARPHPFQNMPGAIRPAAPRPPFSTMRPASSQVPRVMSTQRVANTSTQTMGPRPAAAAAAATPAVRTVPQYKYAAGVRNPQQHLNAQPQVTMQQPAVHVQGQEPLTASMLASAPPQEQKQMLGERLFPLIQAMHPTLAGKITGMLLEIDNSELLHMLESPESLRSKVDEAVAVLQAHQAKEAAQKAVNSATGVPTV
eIF4H inh = inhibitors of RNA binding by human eIF4H; AID 2012; 290,000 tested, 0.94% active; Q15056; eIF4H fluorescence polarization binding assay; inhibition, % at 35 µM;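 note: calls also rest on retests at 20 µM and on dose response follow-up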
MLLE-PAM2 inh = inhibitors of microRNA-mediated deadenylation, human PABP1 MLLE binding. P11940. GST-MLLE / FITC-PAM2 fluorescence polarization. inhibition, % at 20 µM. 360,000 tested, 0.36% active. AID 588489; in the data active = inhibition above about 35%, passing the limit was not always enough;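 note: plate controls were DMSO wells with GST-MLLE for no effect and wells lacking GST-MLLE protein for full effect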
SKN-1 inh = blocks SKN-1 activity in C. elegans; 360,000 tested, 0.49% active; inhibition, % at 21.8 µM; AID 624304; C. elegans VP596 Pgst-4::GFP/RFP ratio, acrylamide-induced, 24 h;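 active = interference check ratio from 0.5 to 1.5 plus GFP to RFP signal ratio inhibition reaching or exceeding a fixed threshold, cut at about 30% in these data, passing the limit was not always enough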
* marks the source's active call; other numbers are inactive results; i = inactive; ? = inconclusive; nt = no result shown; + = active, no number. Most compounds without a hit are left out; they make up all but 1.8% or so of the library. Unless noted, the rule behind the calls is not given here.

SMILES	MT1-MMP act inh	PABP polyA inh	eIF4H inh	MLLE-PAM2 inh	SKN-1 inh
CC(C)CN1C(=O)CN(S(C)(=O)=O)CC1(C)C(=O)Nc1ccc2c(c1)OCCO2 (stereo unspecified)	13	nt	nt	nt	-10
CC(=O)Nc1ccc2c(c1)Cc1c-2cc(Br)c(N)c1Br	4	nt	nt	16	37*
CCOc1ccc2[nH]c(=O)c(C(c3nnnn3Cc3ccco3)N3CCCC(C)C3)cc2c1 (stereo unspecified)	-3	i	30*	-13	4
COC(=O)c1c(NC(=O)CC2Nc3cc(C)c(C)cc3NC2=O)sc(C)c1C (stereo unspecified)	-15	+	86*	-72	7
Cc1ccc(S(=O)(=O)NCc2ccc(C(=O)N3CCCC3)cc2)cc1	1	+	6.8*	-1	3
N#CC1=C2SCN(c3ccccc3)CN2C(=O)CC1c1cccs1 (stereo unspecified)	3	+	23*	-41	9
O=C(N/N=C/c1ccc([N+](=O)[O-])o1)c1ccccc1NS(=O)(=O)c1cccs1	-8	+	76	-2	-10
Oc1ccc(Br)cc1/C=N/n1c(-c2ccccc2)n[nH]c1=S	5	i	-7	-58	4
CCOC(=O)CC(NS(=O)(=O)c1ccc2[nH]cc(C(=O)O)c(=O)c2c1)c1ccc(OCC)c(OC)c1 (stereo unspecified)	1	+	79*	-4	2
Cn1ccsc1=NC(=O)c1ccc(Cl)cc1	-1	i	-5	-4	43*
Cn1c2ccccc2c2cc(C(=O)OCC(=O)N3CC(=O)Nc4ccccc43)sc21	-20	i	18	-44	46*
Cn1cncc1C#Cc1ccc2cc(CCO)oc(=O)c2c1	-2	nt	nt	-18	-3
CC1(C(=O)NS(=O)(=O)c2cccc(C#N)c2)CCN1C(=O)C/C=C/c1ccccc1 (stereo unspecified)	-2	nt	nt	14	-21
O=C(C1COc2ccccc2O1)N1CCc2ccccc21 (stereo unspecified)	5	i	79*	-6	11
COCC(=O)Nc1ccc(Br)cc1C	0	i	-11	2	-6
Clc1ccc(-c2cn3ccccc3n2)cc1	3	i	-8	6	16
Cc1ccc(C(=O)Nc2ccccc2N2CCOCC2)cc1S(=O)(=O)N1CCOCC1	-1	nt	nt	9	-2
NC(=O)SCC(=O)Nc1ccc(Cl)c(Cl)c1	-2	i	6	41*	7
CSc1ccc(C2NC(=O)c3c(sc4c3CCN(C)C4)N2)cc1 (stereo unspecified)	-39	+	109*	-65	18
O=C(Nc1ccc2ncccc2c1)c1ccccc1Cl	0	+	0	-132	-12
O=C(CCC(=O)OCC(=O)c1cccc([N+](=O)[O-])c1)Nc1cccc(Cl)c1Cl	1	i	-2	13	33
CCNc1ccc(Br)cc(C(=O)/C=C/c2ccc3c(c2)OCO3)c1=O	0	+	78*	-57	33
O=C1OC=NC1=Cc1ccccc1	-6	nt	nt	-28	10
NC(=O)N/N=C/c1sc(=O)n(-c2ccccc2)c1Cl	-20	i	10	-105	-4
CCCS(=O)(=O)NC(=O)C1(C)CCN(C(=O)/C=C/c2ccccc2)C1 (stereo unspecified)	-3	nt	nt	-14	3
COc1ccc(NC(=O)CN(C)C(=O)c2ccccc2Sc2ncnc3sc(C)c(C)c23)cc1	6	nt	nt	35	-19
CCC1(C)Cc2ccccc2-c2nc(NCCO)n(-c3ccc(C)cc3)c(=O)c21 (stereo unspecified)	-9	i	-9	-6	38*
Cc1sc(NC(=O)CSc2nnc(-c3ccc(F)cc3)o2)c(C#N)c1C	-4	+	66*	-2	8
COc1cccc(S(=O)(=O)N(C)C[C@H]2OCc3cn(nn3)CCCC(=O)N([C@@H](C)CO)C[C@@H]2C)c1	2	nt	nt	-2	7
